# Source: PubChem
# An excerpt weighted towards active compounds, which were near 2.8% of everything screened.
# HTRA1 inh = HTRA1 serine protease inhibitors, primary screen, biochemical, fluorescence polarization, HTS. recombinant HTRA1, FP-rhodamine activity-based probe. inhibition, % at 5.96 µM. actives 0.5% (n = 340,000); in the data active = inhibition above about 36%;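 also: 0% = enzyme with DMSO and 100% = wells lacking enzyme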
# pPAFAH inh = pPAFAH enzyme inhibitors, primary screen, biochemical, fluorescence polarization, human; recombinant pPAFAH, FP-rhodamine probe fluorescence polarization; inhibition, % at 3.39 µM; actives 1.5% (n = 330,000); AID 463082, 2010;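 active = inhibition above the mean inhibition across the screen plus 3 SD, cut at about 25% in these data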;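 also: inhibitors block binding of the rhodamine activity-based probe so polarization drops; 0% = enzyme with DMSO and 100% = wells lacking pPAFAH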
# Target sequence (Q13093 whole entry, looked up): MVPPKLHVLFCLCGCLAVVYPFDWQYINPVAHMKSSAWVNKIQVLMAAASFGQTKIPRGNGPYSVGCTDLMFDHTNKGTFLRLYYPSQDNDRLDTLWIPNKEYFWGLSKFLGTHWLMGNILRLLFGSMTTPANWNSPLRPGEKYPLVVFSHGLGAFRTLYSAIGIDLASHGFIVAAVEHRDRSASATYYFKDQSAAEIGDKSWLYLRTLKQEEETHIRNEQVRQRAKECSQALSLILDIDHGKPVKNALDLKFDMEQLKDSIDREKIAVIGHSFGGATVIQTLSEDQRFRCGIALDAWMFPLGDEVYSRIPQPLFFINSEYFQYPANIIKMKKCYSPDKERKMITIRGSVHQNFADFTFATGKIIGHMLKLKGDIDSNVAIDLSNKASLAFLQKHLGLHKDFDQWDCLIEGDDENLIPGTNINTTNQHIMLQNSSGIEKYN
# PAFAH2 inh = PAFAH2 enzyme inhibitors, primary screen, biochemical, fluorescence polarization, human | Platelet-activating factor acetylhydrolase 2, cytoplasmic (Homo sapiens), Q99487 | recombinant PAFAH2, FP-rhodamine activity probe | inhibition, % at 3.39 µM | actives 0.99% (n = 340,000);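 active = inhibition above the mean over all tested compounds plus 3 SD, cut at about 30% in these data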;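 also: inhibitors block probe labeling of enzyme so polarization drops; 0% = enzyme with DMSO and 100% = wells lacking PAFAH2 protein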
# ABHD4 inh = ABHD4 inhibitors, primary screen, biochemical, fluorescence polarization, mouse; actives 0.54% (n = 370,000); (Lyso)-N-acylphosphatidylethanolamine lipase (Mus musculus), Q8VD66; purified mABHD4, FP-Rh probe fluorescence polarization; inhibition, % at 8.92 µM;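 active = inhibition exceeding the mean over every tested compound plus 3 SD, cut at about 30% in these data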;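 also: 0% = plate median of compound wells and 100% = S159A mutant with DMSO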
#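 Material: mouse ABHD4 enzyme, wild type; Benchmarks: S159A mutant high control, sample median low control; Buffer or medium: HEPES pH 7.0, NaCl, Pluronic buffer; Signal: fluorescence polarization; Read-out: percent inhibition of probe binding, normalized to plate controls; Timing: pre-incubation 45 min, probe exposure 60 min, at 25 °C; Dosing: 8.92 µM, single dose.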
# PAFAH1B3 inh = PAFAH1B3 enzyme inhibitors, primary screen, biochemical, fluorescence polarization, human. Platelet-activating factor acetylhydrolase IB subunit alpha1 (Homo sapiens), Q15102. recombinant PAFAH1B3, FP-rhodamine probe. inhibition, % at 3.39 µM. actives 0.28% (n = 340,000). AID 492972, 2010;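 active = inhibition above the screen-wide average of all tested compounds plus 3 SD, cut at about 25% in these data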;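 also: 0% = enzyme with DMSO only and 100% = wells lacking PAFAH1B3 protein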
# PAFAH1B2 inh = PAFAH1B2 enzyme inhibitors, primary screen, biochemical, fluorescence polarization, human; Platelet-activating factor acetylhydrolase IB subunit alpha2 (Homo sapiens), P68402; recombinant PAFAH1B2, FP-rhodamine activity probe; inhibition, % at 3.39 µM; actives 1.2% (n = 340,000);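 active = inhibition above the mean of all tested compounds plus 3 SD, cut at about 24% in these data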;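 also: 0% = enzyme with DMSO and 100% = wells lacking PAFAH1B2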
# Target sequence (P68402 whole entry, looked up): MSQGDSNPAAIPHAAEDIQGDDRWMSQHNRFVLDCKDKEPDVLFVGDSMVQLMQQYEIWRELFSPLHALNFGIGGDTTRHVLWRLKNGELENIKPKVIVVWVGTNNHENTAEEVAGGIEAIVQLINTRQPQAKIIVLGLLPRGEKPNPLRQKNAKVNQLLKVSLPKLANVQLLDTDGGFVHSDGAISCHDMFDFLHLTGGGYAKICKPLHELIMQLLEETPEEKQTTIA
# HTRA1 inh conf = HTRA1 protease inhibitors, retest, confirmation, biochemical, fluorescence polarization | shares compounds with HTRA1 inh | inhibition, % at 5.96 µM | actives 66% (n = 1,600) | recombinant HTRA1, FP-rhodamine activity-based probe;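 active = mean inhibition over three repeats above a set limit taken from the earlier primary screen, cut at about 37% in these data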;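 also: 0% = HTRA1 with DMSO and 100% = wells lacking HTRA1; inhibitors block probe binding so polarization drops and inhibition rises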
# Starred values were filed as active, the others as inactive; nt = no result given; + = active, no number.
SMILES,HTRA1 inh,pPAFAH inh,PAFAH2 inh,ABHD4 inh,PAFAH1B3 inh,PAFAH1B2 inh,HTRA1 inh conf
FC(F)(F)Oc1ccc(Cn2ccc3ccc(-c4ccc5ccn(Cc6ccccc6)c5c4)cc32)cc1,nt,nt,nt,7,nt,nt,nt
O=[N+]([O-])c1ccc(/C=N/Nc2ccc3ccccc3c2)o1,37*,7,-2,0,-8,-4,16
Cc1c2cc[n+](CCN3CCCCC3)cc2c(C)c2c1[nH]c1ccc(O)cc12,41*,nt,7,nt,11,5,55*
C[C@H](O)[C@@H]1CN2CCc3c([nH]c4c(-c5ccc6c(c5)OCO6)cccc34)[C@@H]2C[C@@H]1N(C)C(=O)NC1CCCCC1,nt,nt,nt,4,nt,nt,nt
O=C(NC(C(=O)N/N=C/c1c2ccccc2cc2ccccc12)c1n[nH]c(=O)c2ccccc12)c1ccccc1 (stereo unspecified),40*,0,-12,-16,2,-3,-72
NC(=O)c1ncn([C@@H]2O[C@H](C(=O)N[C@H](Cc3ccccc3)C(=O)N3CCN(c4ccc(Cl)cn4)CC3)[C@@H](O)[C@H]2O)n1,nt,nt,nt,-5,nt,nt,nt
CN(C)c1ccc(C=Cc2ccnc3c(O)cccc23)cc1,63*,nt,nt,-3,nt,nt,54*
Cc1onc(C(=O)N2CCN(C(c3ccc(F)cc3)c3ccc(F)cc3)CC2)c1[N+](=O)[O-],nt,nt,nt,-5,nt,nt,nt
Cc1ccc(/C=C/C(=O)c2ccccc(=O)c2O)cc1C,37*,22,13,29,-2,0,44*
O=C(CN1CCN(S(=O)(=O)c2ccc(Br)cc2)CC1)c1ccc(O)c(O)c1,37*,11,14,18,1,29*,39*
CN1C(=O)C(c2cn(C)c3ccccc23)(c2cn(C)c3ccccc23)c2ccccc21,nt,nt,nt,-3,nt,nt,nt
CN(CC(=O)Nc1ccccc1Br)C(=O)c1cc([N+](=O)[O-])ccc1N1CCOCC1,92*,2,139*,-5,+,176*,-2
Cc1ccc2nc(Cl)nc(-c3ccccc3)c2c1,-10,3,4,3,3,2,nt
CCOC(=O)c1c(C)[nH]c(C(=O)OC(C)C(=O)NC2(C#N)CCCCC2)c1C (stereo unspecified),-9,nt,nt,-1,nt,nt,nt
CCN(CC)C(=O)/C=C/c1ccccc1,3,-2,1,-15,-2,7,nt
COc1ccccc1NC(=O)c1nn(C)c(C(=O)Nc2ccccc2OC)c1[N+](=O)[O-],-12,9,-2,0,-2,5,nt
O=C(N/N=C/c1cccnc1)c1cc(O)c(O)c(O)c1,45*,8,1,22,18,0,12
Fc1c(F)c(F)c(N/N=C/c2c[nH]c3ccccc23)c(F)c1F,43*,2,8,15,8,5,42*
C[C@@H]1O[C@@H](O[C@H]2[C@H](O)[C@@H](O)[C@H](Oc3c(-c4ccc(O)c(O)c4)oc4cc(O)cc(O)c4c3=O)O[C@@H]2CO)[C@H](O)[C@H](O)[C@H]1O,14,1,-2,12,9,2,nt
O=C(COc1ccc(C(=O)c2ccccc2)cc1)NCc1ccc(F)cc1,-13,8,-6,-4,-5,-4,nt
CC(=O)Nc1ccc(Br)c2ccccc12,3,-2,7,0,8,3,nt
COC(=O)[C@@]12CCCCC3=C1N(CCC3)C(=O)[C@H]2CC(=O)N1CCN(C(=O)C2CC2)CC1,nt,nt,nt,2,nt,nt,nt
O=C(/C(=N/N=C/c1ccc(O)c(O)c1)c1ccccc1)c1ccccc1,41*,30*,-9,16,2,19,78*
CCOC(=O)[C@@]12CCCC3=C1N(CCC3)C(=O)[C@H]2CC(=O)NCc1ccccc1,nt,nt,nt,7,nt,nt,nt
O=C(c1cc(C2CC2)on1)N(C1CCCCC1)C1CCCCC1,nt,nt,nt,-4,nt,nt,nt
SMILES,HTRA1 inh,pPAFAH inh,PAFAH2 inh,ABHD4 inh,PAFAH1B3 inh,PAFAH1B2 inh,HTRA1 inh conf
O=C(COC(=O)COc1ccc(Br)cc1)NC1CCCC1,1,23,12,2,8,14,nt
O=C(NNc1nc2ccc(Cl)cc2s1)c1cc(-c2cccs2)nc2ccccc12,42*,15,-4,-6,14,-2,56*
CN(C)CCCNc1cc(C(C)(C)C)nc2c(-c3ccccc3)cnn12,36*,4,2,15,13,8,32
CCCn1c(Nc2nc3ccccc3n2C)nc2ccccc21,39*,7,-2,28,7,4,47*
Cc1cccc(NCC(=O)N/N=C\c2ccccn2)c1,-3,5,-5,1,1,2,nt
CCOC(=O)N1CCC(=NNC(=O)c2cc3ccccc3cc2O)CC1,43*,27*,7,23,11,2,15
Cc1nc2cc(C(=O)N3CCN(C(=O)OCc4ccccc4)CC3)ccc2n1C1CCCC1,nt,nt,nt,-1,nt,nt,nt
NC(=S)NN=Cc1nccc2c(C(F)(F)C(F)(F)C(F)(F)F)cccc12,68*,nt,nt,18,nt,nt,64*
CCC(c1ccc(O)c(O)c1)C(CC)c1ccc(O)c(O)c1 (stereo unspecified),59*,nt,-2,nt,-4,27*,68*
CC(C)c1ccc2c(c1)C1(NN=C(c3ccccc3)S1)C(=O)N2 (stereo unspecified),46*,6,6,5,12,8,66*
CCC1=NN(C(=O)c2cccc(Br)c2)C(O)(c2ccc(Br)cc2)C1 (stereo unspecified),75*,19,7,-6,17,2,68*
COc1cc(/C=N/Nc2ccc(Cl)cc2)ccc1OC(=O)c1cccs1,47*,-7,-8,1,-8,0,68*
Cc1ccc2nc(-c3ccccn3)c(NC3CCCC3)n2c1,38*,12,0,11,1,4,38*
NC(=S)N/N=C/c1c(O)c(Br)cc2oc3c(c12)CCCC3,53*,18,21,25,16,8,48*
CCC(=O)NC(c1cc(Cl)c2cccnc2c1O)C1CC1 (stereo unspecified),39*,4,3,1,13,5,51*
O=C1CCC(=O)N1c1ccc(-c2nc3sc4c(c3c(=O)o2)CCC4)cc1,-6,-1,3,-10,1,-1,nt
OCCN(CCO)c1ccc(C(c2ccccc2Cl)c2ccc(N(CCO)CCO)cc2Cl)c(Cl)c1,44*,25*,22,nt,20,9,61*
CCOC(=O)/C(N=Nc1sc(C(=O)OCC)c(C)c1C(=O)OCC)=C(\C)O,nt,2,nt,nt,nt,nt,nt
O=C(N/N=C/c1c(O)ccc2ccccc12)c1ccc[n+](CCO)c1,52*,5,4,11,8,-1,50*
